# Test results taken from PMC7677148 (European Journal of Drug Metabolism and Pharmacokinetics, 2020).
# Like-named read-outs stand apart in the source and are kept apart here.
# How the values were obtained:
# OATP1B3 [1] = molecular target: T1, OATP1B3 (Homo sapiens, UniProt Q9NPD5); test: OATP1B3 inhibition assay; type: cell-based
# T1 sequence (Q9NPD5 1-702): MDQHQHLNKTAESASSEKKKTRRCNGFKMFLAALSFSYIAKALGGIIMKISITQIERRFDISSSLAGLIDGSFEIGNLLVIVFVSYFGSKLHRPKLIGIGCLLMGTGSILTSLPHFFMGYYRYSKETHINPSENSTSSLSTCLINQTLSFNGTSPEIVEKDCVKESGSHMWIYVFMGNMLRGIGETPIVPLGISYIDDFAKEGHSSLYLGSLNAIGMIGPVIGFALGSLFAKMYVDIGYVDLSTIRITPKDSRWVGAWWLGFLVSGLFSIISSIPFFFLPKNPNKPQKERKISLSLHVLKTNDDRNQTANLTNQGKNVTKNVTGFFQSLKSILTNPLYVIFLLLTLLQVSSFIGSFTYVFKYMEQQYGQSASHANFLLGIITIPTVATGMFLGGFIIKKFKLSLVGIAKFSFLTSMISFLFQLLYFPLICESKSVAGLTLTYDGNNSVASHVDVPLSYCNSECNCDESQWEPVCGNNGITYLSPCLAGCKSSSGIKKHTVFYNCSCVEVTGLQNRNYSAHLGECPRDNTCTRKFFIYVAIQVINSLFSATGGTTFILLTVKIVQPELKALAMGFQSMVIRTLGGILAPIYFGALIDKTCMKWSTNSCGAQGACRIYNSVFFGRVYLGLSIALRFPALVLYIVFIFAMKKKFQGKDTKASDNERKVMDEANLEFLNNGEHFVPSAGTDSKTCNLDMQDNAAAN
# OATP2B1 = molecular target: T2, OATP2B1 (Homo sapiens, UniProt O94956); test: OATP2B1 inhibition assay; type: cell-based
# T2 sequence (O94956 1-709): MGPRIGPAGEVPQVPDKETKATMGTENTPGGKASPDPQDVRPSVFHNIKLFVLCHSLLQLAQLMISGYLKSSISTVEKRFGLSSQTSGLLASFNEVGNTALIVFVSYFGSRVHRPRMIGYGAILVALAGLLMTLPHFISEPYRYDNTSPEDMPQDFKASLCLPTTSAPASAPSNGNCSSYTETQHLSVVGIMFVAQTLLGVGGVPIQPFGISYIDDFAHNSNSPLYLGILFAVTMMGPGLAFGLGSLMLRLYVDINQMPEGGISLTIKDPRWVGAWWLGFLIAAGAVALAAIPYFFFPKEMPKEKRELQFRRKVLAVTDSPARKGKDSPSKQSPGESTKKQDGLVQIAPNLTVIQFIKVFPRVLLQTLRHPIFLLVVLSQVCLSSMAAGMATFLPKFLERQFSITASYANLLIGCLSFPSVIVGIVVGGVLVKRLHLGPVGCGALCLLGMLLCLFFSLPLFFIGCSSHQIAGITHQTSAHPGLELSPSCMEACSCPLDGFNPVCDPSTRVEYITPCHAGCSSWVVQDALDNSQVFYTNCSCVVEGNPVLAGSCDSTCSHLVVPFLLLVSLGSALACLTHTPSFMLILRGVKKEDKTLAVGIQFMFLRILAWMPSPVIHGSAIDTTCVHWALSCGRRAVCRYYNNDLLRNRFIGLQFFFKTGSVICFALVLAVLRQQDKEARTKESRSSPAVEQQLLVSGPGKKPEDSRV
# In short: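 HEK293 cells with tetracycline-inducible OATP2B1, grown in DMEM/Ham's F12/10% FCS and induced with 1 µg/ml tetracycline 72 h before assay. Substrate 1 µM DBF ± test compound (0.1–100 µM, in PBS/2% FCS), 10 min at 37 °C. After washing, median intracellular fluorescence read by flow cytometry. Normalised to non-induced cells. 8 replicates/concentration, 3–5 experiments. IC50 from four-parameter fit. Naringin control inhibitor.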
# OATP1B1 [2] = molecular target: T3, OATP1B1 (Homo sapiens, UniProt Q9Y6L6); test: OATP1B1 inhibition assay; type: cell-based
# T3 sequence (Q9Y6L6 1-691): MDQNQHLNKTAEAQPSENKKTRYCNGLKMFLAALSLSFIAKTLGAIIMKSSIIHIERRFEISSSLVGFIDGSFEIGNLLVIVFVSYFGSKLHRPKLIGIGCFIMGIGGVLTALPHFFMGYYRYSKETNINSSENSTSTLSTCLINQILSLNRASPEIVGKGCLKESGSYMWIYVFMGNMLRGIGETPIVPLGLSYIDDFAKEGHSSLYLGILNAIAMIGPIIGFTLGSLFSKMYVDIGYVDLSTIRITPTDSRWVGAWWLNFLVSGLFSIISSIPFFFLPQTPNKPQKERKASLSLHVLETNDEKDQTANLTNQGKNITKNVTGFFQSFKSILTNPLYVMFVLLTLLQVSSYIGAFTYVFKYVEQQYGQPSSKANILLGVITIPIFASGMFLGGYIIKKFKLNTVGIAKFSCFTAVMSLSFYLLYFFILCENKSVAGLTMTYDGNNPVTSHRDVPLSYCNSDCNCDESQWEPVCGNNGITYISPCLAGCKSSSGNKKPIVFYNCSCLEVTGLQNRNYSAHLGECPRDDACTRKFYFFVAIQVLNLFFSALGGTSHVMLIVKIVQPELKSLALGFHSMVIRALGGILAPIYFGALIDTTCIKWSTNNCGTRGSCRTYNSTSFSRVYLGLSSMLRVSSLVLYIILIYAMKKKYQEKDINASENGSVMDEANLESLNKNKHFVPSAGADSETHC
# In short: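 Stably transfected OATP1B1- or OATP1B3-HEK293 cells and empty-vector HEK293 control, grown in DMEM/10% FCS with G418. Cells exposed 10 min at 37 °C to 2.5 µM 8-FcA ± test compound (0.1–100 µM, in PBS/2% FCS). After washing, median intracellular fluorescence read by flow cytometry (30,000 cells, viable gate). With/without-inhibitor ratio normalised to control line. 8 replicates/concentration, 3–5 experiments. Four-parameter fit gives IC50. Rifampicin control.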
# [3] = rats; cited from earlier work
# OATP1B3 [4] = molecular target: T1, OATP1B3; settings: read-out: OATP1B3 IC50; control inhibitor; 8-FcA uptake; cited from earlier work
# OATP1B1 [5] = molecular target: T3, OATP1B1; settings: read-out: OATP1B1 IC50; control inhibitor; 8-FcA uptake; cited from earlier work
IC50 (OATP1B3 [1]) [µM],IC50 (OATP2B1) [µM],IC50 (OATP1B1 [2]) [µM],potency for OATP1B3 relative to rifampicin (OATP1B3 [1]; comparison of IC50 values),SMILES,bioavailability [3] [%],IC50 (OATP1B3 [4]) [nM],IC50 (OATP1B1 [5]) [nM]
> 100,14.2 ± 3.5,> 100,,"C[C@@H]1O[C@@H](OC[C@H]2O[C@@H](Oc3cc(O)c4c(c3)O[C@H](c3ccc(O)cc3)CC4=O)[C@H](O)[C@@H](O)[C@@H]2O)[C@H](O)[C@H](O)[C@H]1O [Narirutin, narirutin]",,,
21.1 ± 3.4,5.4 ± 0.6,8 ± 2.6,about ten times lower,"COc1ccc(-c2cc(=O)c3c(OC)c(OC)c(OC)cc3o2)cc1OC [Sinensetin, sinensetin]",,,
> 100,6.9 ± 1.4,> 100,,"C[C@@H]1O[C@@H](O[C@H]2[C@H](Oc3cc(O)c4c(c3)O[C@H](c3ccc(O)cc3)CC4=O)O[C@H](CO)[C@@H](O)[C@@H]2O)[C@H](O)[C@H](O)[C@H]1O [Naringin, naringin, reference compound]",,,
6.6 ± 0.4,1.6 ± 0.4,2.1 ± 0.7,,"COc1ccc(-c2cc(=O)c3c(OC)c(OC)c(OC)c(OC)c3o2)cc1OC [Nobiletin, nobiletin]",36,,
,,,,"CO[C@H]1/C=C/O[C@@]2(C)Oc3c(C)c(O)c4c(O)c(c(/C=N/N5CCN(C)CC5)c(O)c4c3C2=O)NC(=O)/C(C)=C\C=C\[C@H](C)[C@H](O)[C@@H](C)[C@@H](O)[C@@H](C)[C@H](OC(C)=O)[C@@H]1C [Rifampicin, rifampicin]",,~2000,~2000
5.6 ± 1,1.6 ± 0.8,4.8 ± 1.7,,"COc1ccc(-c2cc(=O)c3c(OC)c(OC)c(OC)c(OC)c3o2)cc1 [Tangeretin, tangeretin]",27,,
